# Screens as filed in PubChem.
# OXTR ag: human OXTR agonism. CHO-OTR cells, Fluo-8 calcium fluorescence; normalized: DMSO 0%, oxytocin 100%. actives 0.32% (n = 320,000). activation, % at 3 µM. P30559;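 active means activation above the mean of all tested compounds plus 3 SD, cutoff set per screening run, cut at about 20% in these data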;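 further: peak over basal fluorescence ratio from a 100 s FLIPR kinetic read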
# Target sequence (P30559 whole entry, looked up): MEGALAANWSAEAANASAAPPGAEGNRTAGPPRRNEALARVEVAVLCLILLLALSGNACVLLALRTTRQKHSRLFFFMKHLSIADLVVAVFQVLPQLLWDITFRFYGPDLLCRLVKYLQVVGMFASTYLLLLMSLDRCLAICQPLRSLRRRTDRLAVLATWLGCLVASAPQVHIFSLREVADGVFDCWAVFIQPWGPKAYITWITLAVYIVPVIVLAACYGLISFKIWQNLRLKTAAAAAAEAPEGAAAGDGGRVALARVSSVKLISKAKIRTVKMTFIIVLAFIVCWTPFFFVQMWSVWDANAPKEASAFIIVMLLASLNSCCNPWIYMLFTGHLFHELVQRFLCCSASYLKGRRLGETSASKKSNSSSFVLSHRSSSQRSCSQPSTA
# V1aR counter: activates human V1a receptor in oxytocin agonist counter-screen. P37288. CHO-V1R cells, Fluo-8 calcium fluorescence, agonist mode; 0% DMSO, 100% 3 nM vasopressin. activation, % at 3 µM. actives 0.25% (n = 320,000). AID 2797;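 active means activation above the mean activation of all tested compounds plus 3 SD, per screening run, cut at about 20% in these data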;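 further: signal is peak over basal fluorescence ratio across a 100 second FLIPR read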
# OXTR potentiate: potentiates the human oxytocin receptor response. AID 2445. activation, % at 3 µM. actives 0.061% (n = 320,000). CHO-OTR cells, Fluo-8 calcium fluorescence, potentiator mode; 0% = oxytocin EC15, 100% = EC100. P30559;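 active means activation above that plate's cutoff, the mean activation of tested compounds plus 3 SD, cut at about 6.6% in these data, passing the limit was not always enough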
#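 Material: CHO-OTR cells, human receptor; compound dosing: single dose, 3.0 µM nominal final compound concentration; schedule: 6 min compound pre-incubation at room temperature, 100 s kinetic read; measured by: kinetic Fluo-8 calcium fluorescence; read-out basis: % activation vs EC15 and EC100 oxytocin; controls: EC15 oxytocin alone as 0%, 75 nM oxytocin as 100%; replicates: singlicate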
# TAAR1 agonist: agonists of human TAAR1; Q96RJ0; CHO RD-HGA16 TAAR1, Fluo-8 calcium fluorescence; vehicle wells 0%, saturating PEA agonist 100%; activation, % at 3 µM; actives 0.99% (n = 360,000);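 active means activation above the mean activation of all test compounds in the run plus 3 SD, cut at about 38% in these data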
# Target sequence (Q96RJ0 whole entry, looked up): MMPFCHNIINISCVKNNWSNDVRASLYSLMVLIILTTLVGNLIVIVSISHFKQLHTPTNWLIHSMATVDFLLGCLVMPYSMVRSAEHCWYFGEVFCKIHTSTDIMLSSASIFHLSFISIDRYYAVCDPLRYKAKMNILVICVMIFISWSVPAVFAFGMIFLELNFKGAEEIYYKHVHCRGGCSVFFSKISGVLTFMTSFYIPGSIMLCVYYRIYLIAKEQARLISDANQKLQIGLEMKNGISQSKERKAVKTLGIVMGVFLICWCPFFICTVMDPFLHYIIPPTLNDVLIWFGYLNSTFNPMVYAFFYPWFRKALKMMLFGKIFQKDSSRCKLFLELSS
#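 test system = CHO RD-HGA16 cells carrying human TAAR1 plus Gα16 | schedule = 17-24 h seeding, 75 min 37 °C dye, 30 min RT | compound dosing = 3 µM single concentration | control set = DMSO and PEA EC100 | replicates = n 1 | signal = Fluo-8 fluorescence, 5 s baseline then 140 s kinetic read | measure = percent activation vs PEA EC100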
# TAAR1 antag: human TAAR1 antagonism. Q96RJ0. CHO RD-HGA16 TAAR1, Fluo-8 calcium fluorescence, antagonist. inhibition, % at 3 µM. actives 1.5% (n = 360,000). AID 624466;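 active means inhibition above a per-plate cutoff, the mean inhibition of test compounds on that plate plus 3 SD, cut at about 49% in these data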
#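 System: RD-HGA16 CHO cells with stable hTAAR1 and Gα16 | Probe or stimulus: EC80 β-phenethylamine stimulus | Dosing: 3 µM, single point | Times: Dye loading 75 min at 37 °C, then 30 min room temperature | Measured by: Fluo-8 calcium-sensitive fluorescence | Read-out basis: % inhibition of agonist calcium response | Replicates: n of 1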
# nonsel antag count: nonselective antagonism, TAAR1 counter-screen; shares compounds with TAAR1 antag; counterscreen cell line, calcium fluorescence, antagonist mode; inhibition, % at 3 µM; actives 77% (n = 2,400); AID 651780; in the data active means inhibition above about 22%;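 further: CHO-Ga16 host cells stimulated with ATP at an EC80 level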
# TAAR1 antag conf: human TAAR1 antagonism, confirmed | AID 651785 | actives 40% (n = 2,400) | inhibition, % at 3 µM | TAAR1-expressing cells, fluorescence antagonist read-out | shares compounds with TAAR1 antag; in the data active means inhibition above about 49%;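 further: CHO-Ga16 host cells challenged with agonist PEA near its EC80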
# Ga16 ag counter: counter-screen for TAAR1 antagonists: nonselective Ga16 agonists; shares compounds with TAAR1 antag; Ga16-expressing cells, calcium fluorescence, agonist counterscreen; activation, % at 3 µM; actives 18% (n = 2,400); in the data active means activation above about 12%
# TAAR1 ag count: TAAR1 agonism, antagonist counter-screen; shares compounds with TAAR1 antag; hTAAR1 cell line, fluorescence activation, agonist mode; activation, % at 3 µM; actives 2% (n = 2,400); AID 651955; in the data active means activation above about 37%;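 further: CHO cells stably expressing TAAR1 with calcium dye readout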
# Numbers stand for hits; 0 = inactive; - = not tested or not shown. The list is not random: actives were taken first. Their share in the collection is about 2.3%.
SMILES,OXTR ag,V1aR counter,OXTR potentiate,TAAR1 agonist,TAAR1 antag,nonsel antag count,TAAR1 antag conf,Ga16 ag counter,TAAR1 ag count
COc1ccc(OC(C)C(=O)Nc2ccc([N+](=O)[O-])cc2)cc1 (stereo not given),0,0,0,0,0,-,-,-,-
CC(C)Cc1nc2sc3c(c2c(=O)n1N)CC(C)(C)OC3,0,0,0,0,0,-,-,-,-
C=CCN1C(=O)/C(=C/c2ccc(OCC(=O)O)cc2)S/C1=N/c1nccs1,0,0,0,0,0,-,-,-,-
COC(=O)c1ccc(NC(=S)Nc2ccccc2)cc1,0,0,0,0,0,-,-,-,-
Cc1ccc(CNc2ccc(N3CCOCC3)c(C(=O)O)c2)s1,0,0,0,0,0,-,-,-,-
O=C(CSc1ccc2ccccc2c1)NCCCN1CCCC1=O,0,0,0,0,0,-,-,-,-
COC(=O)C1=C(Cn2cnc3ccccc32)NC(=O)NC1c1cc(C)ccc1C (stereo not given),0,0,0,0,0,-,-,-,-
CC(C)COP(=O)(c1ccc(N(C)C)cc1)C(O)c1ccc(Br)cc1 (stereo not given),0,0,0,0,0,-,-,-,-
O=C(C[C@@H]1C/C=C/CC[C@@H](Cc2ccc(F)cc2)C(=O)O[C@@H](c2ccccc2)CNC1=O)NCCO,0,0,0,0,65.5,26.0,49.3,0,0
CC(/C=C1\SC(=Nc2cccnc2)NC1=O)=C\c1ccccc1,0,0,0,0,62.0,29.0,55.5,0,0
Cc1cccc(N(Cc2cc3ccc(C)cc3[nH]c2=O)C(=O)c2ccco2)c1,0,0,0,0,0,-,-,-,-
Cc1ccccc1/C=C/c1nc2ccccc2c(=O)[nH]1,0,0,0,0,0,-,-,-,-
Cc1ccc(C)c(N2CCN(C(=O)CCc3nc(-c4ccccc4F)no3)CC2)c1,-,-,-,0,63.9,0,0,0,0
C=CCN1C(=O)C(CC(=O)O)SC1=Nc1ccc(C(=O)O)cc1 (stereo not given),0,0,0,0,0,-,-,-,-
O=C(NC(c1ccc(-c2ccccc2)cc1)c1cnccn1)C1CCN(CCOc2ccc(F)cc2)CC1 (stereo not given),-,-,-,0,70.7,38.6,53.0,16.4,0
CCOC(=O)c1cccc(S(=O)(=O)N(CCO)Cc2cc3cc(OC)ccc3[nH]c2=O)c1,0,0,0,-,-,-,-,-,-
COc1ccc(NC(=O)C2(C)CCN2C(=O)c2ccccc2CCc2ccccc2)cc1OC (stereo not given),-,-,-,0,65,0,0,0,0
O=C(c1ccco1)N1CCN(C(c2ccccc2Cl)c2nnnn2Cc2ccco2)CC1 (stereo not given),0,0,0,0,62.5,34.9,55.3,0,0
COc1ccc(CCNC(=O)c2cc(-c3cc(Cl)ccc3O)n[nH]2)cc1OC,0,0,0,0,60.5,39.0,53.9,12.8,0
COc1ccccc1CN1CCNC(=O)C1CC(=O)O (stereo not given),0,0,0,0,0,-,-,-,-
CCN(CC)c1ccc(S(=O)(=O)N2CCOCC2)cc1NC(=O)COC(=O)/C=C/c1ccccc1,-,-,-,0,70,31,0,0,0
CCCNC(=O)CNC(=S)N(Cc1cc(OC)c(OC)c(OC)c1)C1CCCC1,0,0,0,0,0,-,-,-,-
COc1ccc(C2c3[nH]c4ccccc4c3C[C@H]3C(=O)N(CCCO)CC(=O)N23)cc1OC (stereo not given in full),0,0,0,0,0,-,-,-,-
COc1cccc(C2C(C(=O)OC(C)C)=C(C)N=c3s/c(=C\c4ccc(C(=O)O)cc4)c(=O)n32)c1 (stereo not given),0,0,0,0,60,34,53,17,0
COCCn1ccc2c(OCC(=O)Nc3ccccc3OC)cccc2c1=O,0,0,0,0,57.6,26.7,0,0,0
SMILES,OXTR ag,V1aR counter,OXTR potentiate,TAAR1 agonist,TAAR1 antag,nonsel antag count,TAAR1 antag conf,Ga16 ag counter,TAAR1 ag count
Cc1ccc(-n2c3nc(=O)[nH]c(=O)c-3cc3cc([N+](=O)[O-])ccc32)cc1,0,0,0,0,0,-,-,-,-
CN(Cc1ccccc1)C(=O)c1cccc(NC(=O)Cc2cccc([N+](=O)[O-])c2)c1,0,0,0,0,65,26,0,0,0
CC1CCN(c2ccc(C(=O)Nc3ccc4c(c3)OCO4)cc2[N+](=O)[O-])CC1,0,0,0,0,51,29,51,0,0
COc1cccc(C(=O)Nc2ccccc2)c1,0,0,0,0,0,-,-,-,-
O=[N+]([O-])c1ccc(O)c(/C=N/n2c(CO)nc3ccccc32)c1,0,0,0,0,0,-,-,-,-
O=C(c1coc(=O)c(Br)c1)N1CCC(C(O)(c2ccccc2)c2ccccc2)CC1,0,0,0,0,0,-,-,-,-
O=c1[nH]c2ccccc2cc1CN(Cc1ccco1)S(=O)(=O)c1ccc(F)cc1,0,0,0,0,53.9,23.4,0,0,0
CC(C)(C)c1nnc(SCC(=O)c2ccccc2)n(N)c1=O,0,0,0,0,0,-,-,-,-
CC1CCN(c2nc3c(c(=O)[nH]c(=O)n3C)n2Cc2ccccc2)CC1,0,0,0,0,0,-,-,-,-
O=C(Nc1cccc(-c2csc(Nc3ccccc3)n2)c1)c1cc([N+](=O)[O-])cc(C(F)(F)F)c1,0,0,0,0,55.3,0,0,0,0
CCN1C(=O)c2cccc3c(S(=O)(=O)N(C(=O)c4ccncc4)c4ccc(OC)cc4)ccc1c23,0,0,0,0,66.4,31.4,0,0,0
Cc1ccc(-n2c(-c3cnccn3)n[nH]c2=S)c(Br)c1,0,0,0,0,104,0,0,0,0
O=C(NCc1ccco1)c1cc(-c2cccs2)nc2ccccc12,0,0,0,0,62,27,0,0,0
Cc1ccc(C(=O)OCC(=O)N2CCCC2)cc1,0,0,0,0,0,-,-,-,-
COCCOC(=O)c1c(C)nc(SCC(=O)Nc2ccc(OC)cc2)c(C#N)c1-c1ccco1,0,0,0,0,0,-,-,-,-
COc1ccc(CN(C)C(=O)c2ccc(COc3ccccc3)cc2)c(OC)c1,0,0,0,0,0,-,-,-,-
CN1C(=O)Cc2cc(S(=O)(=O)NCCc3ccccc3)ccc21,0,0,0,0,0,-,-,-,-
